Test results from ChEMBL document CHEMBL1122111, “Allergenic alpha-methylene-gamma-butyrolactones. Stereospecific syntheses of (+)- and (-)-gamma-methyl-alpha-methylene-gamma-butyrolactones. A study of the specificity of (+) and (-) enantiomers in inducing allergic contact dermatitis” (1982).

Assays:
Format in all cases: functional
Cavia porcellus [1] = species: Cavia porcellus; test: Tested for its effect on guinea pigs sensitized with (R)-5-Methyl-3-methylene -dihydro -furan-2-one, Number of sensitive animals out of 8 tested
How it was run: (§1)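 Female albino Hartley guinea pigs (250–300 g) received three 0.1-mL intradermal nuchal injections on alternate days of a 1:1 FCA/saline emulsion with 5% (+)-enantiomer. After 2 weeks rest, 0.25 mL of 1% or 2% methylene chloride solution was deposited on a 2-cm2 circle and read every 24 h. Erythema/swelling was scored 0–3; av = summed intensities divided by animal number.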

Cavia porcellus [2] = species: Cavia porcellus; test: Tested for its effect on guinea pigs sensitized with (S)5-Methyl-3-methylene-dihydro- furan-2-one; Number of sensitive animals out of 8 tested
How it was run: (§2)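 Albino female Hartley guinea pigs (250-300 g) got three 0.1 mL intradermal nuchal injections on alternate days of 1:1 FCA-saline emulsion with 5% enantiomer. After 2 weeks rest, 0.25 mL of 1% (enantiomers) or 1% or 2% (racemate) in methylene chloride was applied to a 2-cm2 area. Erythema/swelling scored 0-3 every 24 h; average = summed scores/animals.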

Cavia porcellus [3] = species: Cavia porcellus; test: Tested for its effect on guinea pigs sensitized with (R)-5-Methyl-3-methylene -dihydro -furan-2-one,av is calculated by adding the test intensity and divided by the number of animals; how it was run: as §1
Cavia porcellus [4] = species: Cavia porcellus; test: Tested for its effect on guinea pigs sensitized with (+/-)-5-Methyl-3-methylene-dihydro-furan-2-one, Number of sensitive animals out of 8 tested
How it was run: (§3)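 Female albino Hartley guinea pigs (250–300 g), sensitized by three intradermal nuchal injections of 0.1 mL on alternate days. The emulsion was 1:1 FCA/saline with 10% racemate (5% of each antipode). After 2 weeks rest, 0.25 mL of 1% or 2% methylene chloride solution was applied to a 2-cm2 area. Reactions were scored 0–3 every 24 h; av = summed scores/animals.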

Cavia porcellus [5] = species: Cavia porcellus; test: Tested for its effect on guinea pigs sensitized with (S)5-Methyl-3-methylene-dihydro- furan-2-one,av is calculated by adding the test intensity and divided by the number of animals; how it was run: as §2
Cavia porcellus [6] = species: Cavia porcellus; test: Tested for its effect on guinea pigs sensitized with (+/-)-5-Methyl-3-methylene-dihydro-furan-2-one, av is calculated by adding the test intensity and divided by the number of animals; how it was run: as §3
Cavia porcellus [7] = species: Cavia porcellus; test: Tested for its effect on guinea pigs sensitized with (+/-)-5-Methyl-3-methylene-dihydro-furan-2-one,number of animals showing no reaction; how it was run: as §3
Cavia porcellus [8] = species: Cavia porcellus; test: Tested for its effect on guinea pigs sensitized with (R)-5-Methyl-3-methylene -dihydro -furan-2-one, number of animals showing erythema and swelling of the test area; how it was run: as §1
Cavia porcellus [9] = species: Cavia porcellus; test: Tested for its effect on guinea pigs sensitized with (R)-5-Methyl-3-methylene -dihydro -furan-2-one,number of animals showing erythema covering the part of the test area; how it was run: as §2
Cavia porcellus [10] = species: Cavia porcellus; test: Tested for its effect on guinea pigs sensitized with (R)-5-Methyl-3-methylene -dihydro -furan-2-one,number of animals showing erythema covering the whole test area; how it was run: as §2
Cavia porcellus [11] = species: Cavia porcellus; test: Tested for its effect on guinea pigs sensitized with (R)-5-Methyl-3-methylene -dihydro -furan-2-one,number of animals showing no reaction; how it was run: as §2
Cavia porcellus [12] = species: Cavia porcellus; test: Tested for its effect on guinea pigs sensitized with (S)5-Methyl-3-methylene-dihydro- furan-2-one number of animals showing erythema and swelling of the test area.; how it was run: as §2
Cavia porcellus [13] = species: Cavia porcellus; test: Tested for its effect on guinea pigs sensitized with (S)5-Methyl-3-methylene-dihydro- furan-2-one number of animals showing erythema covering the part of the test area; how it was run: as §2
Cavia porcellus [14] = species: Cavia porcellus; test: Tested for its effect on guinea pigs sensitized with (S)5-Methyl-3-methylene-dihydro- furan-2-one number of animals showing no reaction; how it was run: as §2
Cavia porcellus [15] = species: Cavia porcellus; test: Tested for its effect on guinea pigs sensitized with (S)5-Methyl-3-methylene-dihydro- furan-2-onenumber of animals showing erythema covering the whole test area; how it was run: as §2
Cavia porcellus [16] = species: Cavia porcellus; test: Tested for its effect on guinea pigs sensitized with (+/-)-5-Methyl-3-methylene-dihydro-furan-2-one number of animals showing erythema and swelling of the test area; how it was run: as §3
Cavia porcellus [17] = species: Cavia porcellus; test: Tested for its effect on guinea pigs sensitized with (+/-)-5-Methyl-3-methylene-dihydro-furan-2-one,number of animals showing erythema covering the part of the test area; how it was run: as §3
Cavia porcellus [18] = species: Cavia porcellus; test: Tested for its effect on guinea pigs sensitized with (+/-)-5-Methyl-3-methylene-dihydro-furan-2-one,number of animals showing erythema covering the whole test area; how it was run: as §3

SMILES: C=C1C[C@H](C)OC1=O
- No. of sensitive animals (Cavia porcellus [1]): 5
- No. of sensitive animals (Cavia porcellus [2]): 8
- av (Cavia porcellus [3]): 0.4
- No. of sensitive animals (Cavia porcellus [4]): 8
- av (Cavia porcellus [5]): 0.9
- av (Cavia porcellus [6]): 1.8
- Skin tests intensity (Cavia porcellus [7]): 0
- Skin tests intensity (Cavia porcellus [8]): 0
- Skin tests intensity (Cavia porcellus [9]): 3
- Skin tests intensity (Cavia porcellus [10]): 2
- Skin tests intensity (Cavia porcellus [11]): 3
- Skin tests intensity (Cavia porcellus [12]): 0
- Skin tests intensity (Cavia porcellus [13]): 1
- Skin tests intensity (Cavia porcellus [14]): 0
- Skin tests intensity (Cavia porcellus [15]): 7
- Skin tests intensity (Cavia porcellus [16]): 6
- Skin tests intensity (Cavia porcellus [17]): 0
- Skin tests intensity (Cavia porcellus [18]): 2
